Laboratory results: ChEMBL document CHEMBL1124794, “Synthesis, chemistry, and antineoplastic activity of alpha-halopyridinium salts: potential pyridone prodrugs of acylated vinylogous carbinolamine tumor inhibitors” (J Med Chem, 1990)

Key:
[1] = system: P388; test: In vivo activity against P388 Lymphocytic Leukemia in CD2F1 mice at the dose of 50 mg/kg, activity expressed as TDS; 0/4; format: functional, Mus musculus
Outline: (§1)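 CD2F1 mice were inoculated with ascitic fluid holding ca. 10^6 P388 cells. Drug was given daily from 24 h after inoculation, from solutions or suspensions made fresh each day, some as a saline suspension. TDS is survivors/initial animals on day 5. BWD is body weight on day 5 minus day 1. %T/C compares median survival of treated and control mice.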

[2] = system: P388; test: In vivo activity against P388 Lymphocytic Leukemia in CD2F1 mice at the dose of 6.2 mg/kg, activity expressed as % T/C; format: functional, Mus musculus; outline: as §1
[3] = system: P388; test: In vivo activity against P388 Lymphocytic Leukemia in CD2F1 mice at the dose of 25 mg/kg, activity expressed as TDS; 4/4; format: functional, Mus musculus; outline: as §1
[4] = system: P388; test: In vivo activity against P388 Lymphocytic Leukemia in CD2F1 mice at the dose of 6.2 mg/kg, activity expressed as body weight difference; format: functional, Mus musculus; outline: as §1
[5] = system: P388; test: In vivo activity against P388 Lymphocytic Leukemia in CD2F1 mice at the dose of 12.5 mg/kg, activity expressed as TDS; 4/4; format: functional, Mus musculus; outline: as §1
[6] = system: P388; test: In vivo activity against P388 Lymphocytic Leukemia in CD2F1 mice at the dose of 12.5 mg/kg, activity expressed as % T/C; format: functional, Mus musculus; outline: as §1
[7] = system: P388; test: In vivo activity against P388 Lymphocytic Leukemia in CD2F1 mice at the dose of 25 mg/kg, activity expressed as % T/C; format: functional, Mus musculus; outline: as §1
[8] = system: P388; test: In vivo activity against P388 Lymphocytic Leukemia in CD2F1 mice at the dose of 6.2 mg/kg, activity expressed as TDS; 4/4; format: functional, Mus musculus; outline: as §1
[9] = system: P388; test: In vivo activity against P388 Lymphocytic Leukemia in CD2F1 mice at the dose of 12.5 mg/kg, activity expressed as body weight difference; format: functional, Mus musculus; outline: as §1
[10] = system: P388; test: In vivo activity against P388 Lymphocytic Leukemia in CD2F1 mice at the dose of 25 mg/kg, activity expressed as body weight difference; format: functional, Mus musculus; outline: as §1
[11] = Hydrolysis were done at 25 degree C in 0.05 M phosphate buffer (pH 7.4); format: ADME
Outline: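 Model pyridinium salts were hydrolysed to pyridones at 25 °C in 0.05 M phosphate buffer, pH 7.4. Decay of the pyridinium UV absorption maximum was monitored over time, giving pseudo-first-order k_obs and half-life.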

[12] = Half life of the compound; format: ADME
[13] = system: P388; test: In vivo activity against P388 Lymphocytic Leukemia in CD2F1 mice at the dose of 100 mg/kg, activity expressed as % T/C; format: functional, Mus musculus; outline: as §1
[14] = system: P388; test: In vivo activity against P388 Lymphocytic Leukemia in CD2F1 mice at the dose of 50 mg/kg, activity expressed as TDS; 6/6; format: functional, Mus musculus; outline: as §1
[15] = system: P388; test: In vivo activity against P388 Lymphocytic Leukemia in CD2F1 mice at the dose of 50 mg/kg, activity expressed as KE; format: functional, Mus musculus
[16] = system: P388; test: In vivo activity against P388 Lymphocytic Leukemia in CD2F1 mice at the dose of 50 mg/kg, activity expressed as % T/C; format: functional, Mus musculus; outline: as §1
[17] = system: P388; test: In vivo activity against P388 Lymphocytic Leukemia in CD2F1 mice at the dose of 100 mg/kg, activity expressed as TDS; format: functional, Mus musculus; outline: as §1
[18] = system: P388; test: In vivo activity against P388 Lymphocytic Leukemia in CD2F1 mice at the dose of 100 mg/kg, activity expressed as KE; format: functional, Mus musculus
[19] = system: P388; test: In vivo activity against P388 Lymphocytic Leukemia in CD2F1 mice at the dose of 50 mg/kg, activity expressed as body weight difference; format: functional, Mus musculus; outline: as §1
[20] = system: P388; test: In vivo activity against P388 Lymphocytic Leukemia in CD2F1 mice at the dose of 25 mg/kg, activity expressed as KE; format: functional, Mus musculus
[21] = system: P388; test: In vivo activity against P388 Lymphocytic Leukemia in CD2F1 mice at the dose of 12.5 mg/kg, activity expressed as KE; format: functional, Mus musculus
[22] = system: P388; test: In vivo activity against P388 Lymphocytic Leukemia in CD2F1 mice at the dose of 200 mg/kg, activity expressed as TDS; 0/6; format: functional, Mus musculus; outline: as §1
[23] = system: P388; test: In vivo activity against P388 Lymphocytic Leukemia in CD2F1 mice at the dose of 25 mg/kg, activity expressed as TDS; 6/6; format: functional, Mus musculus; outline: as §1
[24] = system: P388; test: In vivo activity against P388 Lymphocytic Leukemia in CD2F1 mice at the dose of 100 mg/kg, activity expressed as body weight difference; format: functional, Mus musculus; outline: as §1
[25] = system: P388; test: In vivo activity against P388 Lymphocytic Leukemia in CD2F1 mice at the dose of 12.5 mg/kg, activity expressed as TDS; 6/6; format: functional, Mus musculus; outline: as §1
[26] = system: P388; test: In vivo body weight difference was determined in P388 Lymphocytic Leukemia in CD2F1 mice at the dose of 100 mg/kg; format: functional, Mus musculus
[27] = system: P388; test: In vivo activity against P388 Lymphocytic Leukemia in CD2F1 mice at the dose of 200 mg/kg, activity expressed as TDS; 4/4; format: functional, Mus musculus; outline: as §1
[28] = system: P388; test: In vivo body weight difference was determined in P388 Lymphocytic Leukemia in CD2F1 mice at the dose of 50 mg/kg; format: functional, Mus musculus
[29] = system: P388; test: In vivo activity against P388 Lymphocytic Leukemia in CD2F1 mice at the dose of 50 mg/kg, activity expressed as TDS; 4/4; format: functional, Mus musculus; outline: as §1
[30] = system: P388; test: In vivo activity against P388 Lymphocytic Leukemia in CD2F1 mice at the dose of 200 mg/kg, activity expressed as % T/C; format: functional, Mus musculus; outline: as §1
[31] = system: P388; test: In vivo activity against P388 Lymphocytic Leukemia in CD2F1 mice at the dose of 100 mg/kg, activity expressed as TDS; 4/4; format: functional, Mus musculus; outline: as §1
[32] = system: P388; test: In vivo body weight difference was determined in P388 Lymphocytic Leukemia in CD2F1 mice at the dose of 200 mg/kg; format: functional, Mus musculus
[33] = system: P388; test: In vivo body weight difference was determined in P388 Lymphocytic Leukemia in CD2F1 mice at the dose of 25 mg/kg; format: functional, Mus musculus

CC(C)NC(=O)OCc1c(COC(=O)NC(C)C)c(-c2ccc(Cl)[n+](C)c2)n2c1CCC2.[I-]
TDS [1]: 0 | T/C [2]: 98% | TDS [3]: 4 | BWD [4]: -0.4 g | TDS [5]: 4 | T/C [6]: 102% | T/C [7]: 109% | TDS [8]: 4 | BWD [9]: 0.1 g | BWD [10]: -1.1 g

Cc1cc(Cl)c(Cl)[n+](C)c1.O=S(=O)([O-])C(F)(F)F
K obs [11]: 0.000917 min⁻¹ | half-life [12]: 12.6 h

CC(C)NC(=O)OCc1c(COC(=O)NC(C)C)c(-c2cc[n+](C)c(Cl)c2)n2c1CCC2.[I-]
T/C [6]: 103% | T/C [7]: 103% | T/C [13]: 121% | TDS [14]: 6 | KE [15]: -1.44 | T/C [16]: 112% | TDS [17]: 6 | KE [18]: -1.07 | BWD [19]: -0.5 g | KE [20]: -1.56 | BWD [9]: -0.1 g | KE [21]: -1.56 | TDS [22]: 0 | TDS [23]: 6 | BWD [24]: -0.8 g | TDS [25]: 6 | BWD [10]: 0.4 g

CC(C)NC(=O)OCc1c(COC(=O)NC(C)C)c(-c2cc(Br)c(Cl)[n+](C)c2)n2c1CCC2.[I-]
BWD [26]: -1 g | TDS [3]: 4 | TDS [27]: 4 | BWD [28]: -0.4 g | TDS [29]: 4 | T/C [30]: 105% | T/C [7]: 124% | T/C [13]: 122% | TDS [31]: 4 | T/C [16]: 118% | BWD [32]: -0.7 g | BWD [33]: -0.6 g

CCOC(=O)c1cc[n+](C)c(Cl)c1.O=S(=O)([O-])C(F)(F)F
K obs [11]: 0.055 min⁻¹ | half-life [12]: 6 h

Cc1cc(Br)c(Cl)[n+](C)c1.O=S(=O)([O-])C(F)(F)F
K obs [11]: 0.041 min⁻¹ | half-life [12]: 17 h
